Results published in ChEMBL document CHEMBL1124794, “Synthesis, chemistry, and antineoplastic activity of alpha-halopyridinium salts: potential pyridone prodrugs of acylated vinylogous carbinolamine tumor inhibitors” (J Med Chem, 1990).
“And” between values parts separate entries of the source, which are not always exact repeats. Equal entries are not always repeated. Values belong to the molecule of their own block, whether it stands above or below them.

Experiments:
[1] = tested on: L1210; assay: In vivo activity against murine L1210 tumor system at the dose of 100 mg/kg, activity expressed as TDS; 0/6; type: functional, Mus musculus
In short: (§1)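 L1210 lymphocytic leukemia: ascitic fluid with ca. 10^6 cells injected ip into CD2F1 mice. Dosing started 24 h after inoculation and was repeated daily for five doses in total, from solutions or suspensions made fresh each day. Toxicity day survivors were scored on day 5. Body weight difference is day 5 minus day 1. %T/C is based on median survival time versus controls.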

[2] = Effect of phosphate buffer concentration on the hydrolysis of alpha Fluoropyridinium Moity at the concentration of 0.02M, pH 6.5, 25 degree C.; type: ADME
In short: (§2)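 α-Fluoropyridinium hydrolysis to pyridone in phosphate buffer at 0.02, 0.05 or 0.10 M, pH 6.5 or 8.0, ionic strength […] °C. Pyridinium UV absorbance maximum followed with time to give pseudo-first-order kobs and half-life.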

[3] = Effect of pH on the hydrolysis of pyridinium Moity in 0.05 M buffer concentration at the pH 7.0; type: ADME
In short: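 Pyridinium salt in 0.05 M phosphate buffer, pH 6.0–8.0 (set by pH meter), ionic strength 0.25 M, 25 °C. Decrease in the pyridinium UV absorbance maximum followed over time to give pseudo-first-order kobs and half-life.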

[4] = Half life at the pH 6.5; type: ADME; settings: buffer
[5] = Effect of phosphate buffer on the hydrolysis of alpha Fluoropyridinium Moity at the concentration of 0.10M, pH 8.0, 25 degree C.; type: ADME; in short: as §2
[6] = tested on: MX1; assay: In vivo activity against murine MX-1 tumor system at the dose of 37.5 mg/kg, activity expressed as TDS; 4/6; type: functional, Mus musculus
[7] = Half life at the pH 7.0; type: ADME; settings: buffer
In short: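 Pyridinium-to-pyridone hydrolysis in 0.05 M phosphate buffer, ionic strength 0.25 M, 25 °C. pH set by meter. Loss of the pyridinium UV absorption maximum was followed over time to give pseudo-first-order k_obs and half-life.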

[8] = In vivo activity against murine M5076 tumor system at the dose of 50 mg/kg, activity expressed as %T/C.; type: functional, Mus musculus
[9] = In vivo activity against murine M5076 tumor system at the dose of 25 mg/kg, activity expressed as TDS; 10/10; type: functional, Mus musculus
In short: (§3)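 M5076: ascitic fluid with ca. 10^6 cells inoculated ip into CD2F1 mice. Dosing started 24 h after inoculation and was then given every 4 days for four doses in total, from solutions or suspensions made fresh each day. Toxicity day survivors were scored on day 5. Body weight difference is day 14 minus day 1. %T/C is based on median survival time versus controls.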

[10] = tested on: P388; assay: In vivo activity against P388 Lymphocytic Leukemia in CD2F1 mice at the dose of 25 mg/kg, activity expressed as body weight difference; type: functional, Mus musculus
In short: (§4)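 CD2F1 mice were inoculated with ascitic fluid holding ca. 10^6 P388 cells. Drug was given daily from 24 h after inoculation, from solutions or suspensions made fresh each day, some as a saline suspension. TDS is survivors/initial animals on day 5. BWD is body weight on day 5 minus day 1. %T/C compares median survival of treated and control mice.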

[11] = Effect of phosphate buffer on the hydrolysis of alpha Fluoropyridinium Moity at the concentration of 0.10M, pH 6.5, 25 degree C; type: ADME; in short: as §2
[12] = In vivo activity against murine M5076 tumor system at the dose of 100 mg/kg, activity expressed as TDS; 6/10; type: functional, Mus musculus; in short: as §3
[13] = Half life at the buffer concentration of 0.02 M.; type: ADME; in short: as §2
[14] = tested on: L1210; assay: In vivo activity against murine L1210 tumor system at the dose of 50 mg/kg, activity expressed as body weight difference; type: functional, Mus musculus; in short: as §1
[15] = tested on: P388; assay: In vivo activity against P388 Lymphocytic Leukemia in CD2F1 mice at the dose of 100 mg/kg, activity expressed as TDS; 1/6; type: functional, Mus musculus; in short: as §4
[16] = Effect of phosphate buffer on carbamate hydrolysis in acetonitrile-water at the concentration of 0.01 M on pH 7.4, 25 degree C.; type: ADME
In short: (§5)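 Bis-carbamate in acetonitrile–water (1:1), 25 ± 0.1 °C. Citrate buffer at pH 3.0 or phosphate buffer at pH 7.4, at 0.01, 0.025 or 0.05 M, ionic strength 0.136 (KCl). Kinetics followed by HPLC as the decrease in bis-carbamate peak area. The regression slope of ln(area0/areat) vs time gave pseudo-first-order kobs. Duplicates averaged.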

[17] = Half life at the pH 5.0; type: ADME; settings: buffer
In short: (§6)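 Bis-carbamate in acetonitrile–water (1:1; buffer added to a 0.5 mg/mL acetonitrile solution), 0.05 M buffer, ionic strength 0.136 (KCl), 25 ± 0.1 °C. Buffers: phosphate pH 2.0; citrate pH 3.0–3.5; succinate pH 4.0; acetate pH 5.0; phosphate pH 6.0–8.0; borate pH 9.0; carbonate pH 10.0. HPLC bis-carbamate peak-area loss, ln(area0/areat) vs time slope = kobs. Duplicates averaged.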

[18] = Effect of pH on carbamate hydrolysis in 0.05 M buffer concentration at the pH 4.0, 25 degree C.; type: ADME; in short: as §6
[19] = tested on: P388; assay: In vivo activity against P388 Lymphocytic Leukemia in CD2F1 mice at the dose of 400 mg/kg, activity expressed as body weight difference; T-C; type: functional, Mus musculus; in short: as §4
[20] = Half life at the pH 2.0; type: ADME; settings: buffer; in short: as §6
[21] = tested on: L1210; assay: In vivo activity against murine L1210 tumor system at the dose of 166.7 mg/kg, activity expressed as KE; type: functional, Mus musculus; in short: as §1
[22] = tested on: L1210; assay: In vivo activity against murine L1210 tumor system at the dose of 100 mg/kg, activity expressed as %T/C.; type: functional, Mus musculus
In short: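 CD2F1 mice received ca. 10^6 L1210 cells in ascitic fluid ip. Treatment started 24 h after inoculation and was given daily for five doses in total. %T/C compares median survival time of treated and control animals.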

[23] = tested on: L1210; assay: In vivo activity against murine L1210 tumor system at the dose of 100 mg/kg, activity expressed as TDS; 6/6; type: functional, Mus musculus; in short: as §1
[24] = In vivo activity against murine M5076 tumor system at the dose of 100 mg/kg, activity expressed as %T/C.; type: functional, Mus musculus; in short: as §3
[25] = tested on: P388; assay: In vivo activity against P388 Lymphocytic Leukemia in CD2F1 mice at the dose of 12.5 mg/kg, activity expressed as body weight difference; T-C; type: functional, Mus musculus; in short: as §4
[26] = In vivo activity against murine M5076 tumor system at the dose of 60 mg/kg, activity expressed as TDS; 10/10; type: functional, Mus musculus
[27] = Half life at the buffer concentration of 0.01 M.; type: ADME; in short: as §5
[28] = tested on: L1210; assay: In vivo activity against murine L1210 tumor system at the dose of mg/kg, activity expressed as %T/C.; type: functional, Mus musculus; in short: as §1
[29] = Half life at the concentration of 0.05 M.; type: ADME
[30] = Effect of pH on carbamate hydrolysis in 0.05 M buffer concentration at the pH 7.4, 25 degree C.; type: ADME; in short: as §6
[31] = In vivo activity against murine M5076 tumor system at the dose of 100 mg/kg, activity expressed as %T/C; 10/10.; type: functional, Mus musculus; in short: as §3
[32] = tested on: L1210; assay: In vivo activity against murine L1210 tumor system at the dose of 60 mg/kg, activity expressed as body weight difference; T-C; type: functional, Mus musculus; in short: as §1
[33] = tested on: P388; assay: In vivo activity against P388 Lymphocytic Leukemia in CD2F1 mice at the dose of 100 mg/kg, activity expressed as KE; type: functional, Mus musculus

K obs [2]: 0.0052 min⁻¹
K obs [3]: 0.0208 min⁻¹
half-life [4]: 45.3 min
K obs [5]: 0.036 min⁻¹
half-life [7]: 33.8 min
K obs [11]: 0.0138 min⁻¹
half-life [13]: 52.5 min
SMILES: CC(C)NC(=O)OCc1c(COC(=O)NC(C)C)c(-c2cc[n+](C)c(F)c2)n2c1CCC2.[I-]
TDS [1]: 0
TDS [6]: 4
T/C [8]: 118%
TDS [9]: 10
BWD [10]: -1 g
TDS [12]: 6
BWD [14]: -0.8 g
TDS [15]: 1

K obs [16]: 0.0133 min⁻¹
half-life [17]: 50 min
K obs [18]: 0.0149 min⁻¹
half-life [20]: 2.11 min
T1/2 [27]: 19.86 min and 52.31 min
half-life [29]: 22.8 min
K obs [30]: 0.013 min⁻¹
SMILES: CC(C)NC(=O)OCc1c(COC(=O)NC(C)C)c(-c2ccn(C)c(=O)c2)n2c1CCC2
BWD [19]: -1 g
KE [21]: -2.29
T/C [22]: 146%
TDS [23]: 6
T/C [24]: 122%
BWD [25]: -0.1 g
TDS [26]: 10
T/C [28]: 135%
TDS [31]: 10
BWD [32]: -3.2 g
KE [33]: 0.69
